Where a SMILES comes first, the peptide text is derived from it. The star is where a group is joined. FITC = O=C1OC2(c3ccc(O)cc3Oc3cc(O)ccc32)c2ccc(NC(=S)*)cc21

The subject of one series is CCL7. Briefly: Fluorescence polarization assay, CCL7. The class given is binding. Conditions: BK1.1FITC 50 nM, chemokine 1 μM, compared with negative control CXCL1. Put shortly: (§1)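 Polarization read with FITC filters, gain set at 35 mP on a peptide-only well, and converted to anisotropy, A = 2P/(3 − P). CXCL1 negative control. Two technical, three biological replicates. One-way ANOVA with Sidak's correction.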
Background: Fluorescence polarisation rises when a labelled molecule tumbles more slowly, as on binding a larger partner.

The subject of the next series is CCL18. Description: Fluorescence polarization assay, CCL18. The class given is binding. To be noted: BK1.1FITC 50 nM, chemokine 1 μM, compared with negative control CXCL1. The method in brief:
as §1

A further series deals with T1, CCL8 (Homo sapiens, UniProt P80075).
T1 sequence (P80075 24-99): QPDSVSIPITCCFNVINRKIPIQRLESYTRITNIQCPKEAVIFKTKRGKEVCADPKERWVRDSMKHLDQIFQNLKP
Description: Fluorescence polarization assay, CCL8. To be noted: fluorescent peptide 50 nM, CCL8 1 μM, 30 min, compared with scrambled control. It is filed as binding. Put shortly:
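Polarization read with FITC filters, gain set to 35 mP on a peptide-only well, and converted to anisotropy A = 2P/(3 − P). Two technical × three biological replicates. Scrambled FITC peptide as negative control; one-way ANOVA with Sidak's correction.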

Series [1] concerns the target EVA1(P672_(22-32)) hybrid protein (not stated | Rhipicephalus pulchellus). Description: BLI.
The target of series [2] is C–C motif chemokine ligand 8 (CCL8) (human) (UniProt P80075).
The next series addresses human CCL8-647 (human) (UniProt P80075). Description: flow cytometry on cells. (In flow cytometry, cells or beads pass a laser one at a time.)
The next series deals with human CCL2-647 (human) (UniProt P13500). Briefly: flow cytometry on cells.
Sequence of human CCL2-647 (human) (P13500 24-99): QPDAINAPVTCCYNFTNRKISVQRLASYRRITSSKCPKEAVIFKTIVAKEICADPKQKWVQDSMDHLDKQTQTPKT
The target in series [3] is T2, C–C motif chemokine ligand 8 (CCL8) (human), P80075.
T2 chain: T1 sequence (P80075 24-99)
Description: native MS. Conditions: remark: other sources report otherwise.

The next series has as its system P672–CCL8 complex. Description: Hydrogen–deuterium exchange MS of the P672–CCL8 complex. Conditions: complex versus free CCL8; 5 s, 30 s, 5 min, 60 min; triplicate.

As for `CC(C)[C@H](NC(=O)[C@@H]1CCCN1C(=O)[C@H](CCCCN)NC(=O)[C@H](Cc1ccccc1)NC(=O)[C@H](Cc1ccccc1)NC(=O)[C@H](CC(=O)O)NC(=O)[C@H](CCC(=O)O)NC(=O)[C@H](Cc1ccc(O)cc1)NC(=O)[C@H](CC(=O)O)NC(=O)[C@H](CCC(=O)O)NC(=O)[C@H](CC(=O)O)NC(=O)[C@H](CCC(=O)O)NC(=S)Nc1ccc2c(c1)C(=O)OC21c2ccc(O)cc2Oc2cc(O)ccc21)C(=O)N[C@H](C(=O)N[C@@H](C)C(=O)N[C@@H](Cc1ccc(O)cc1)C(=O)N[C@@H](Cc1ccccc1)C(N)=O)[C@@H](C)O` [BK1.1FITC] ({FITC}-EDEDYEDFFKPVTAYF-NH2), the “change in anisotropy with CCL7” value with CCL7 is on record as “significant increases in anisotropy”. Besides, the “change in anisotropy with CCL18” value with CCL18 is on record as “significant increases in anisotropy”. Also, the “change in anisotropy upon incubation with CCL8” value on CCL8 was “displayed an increase in anisotropy”.
Regarding “C–C motif chemokine ligand 8 (CCL8) (from UniProt P80075 24-99)”, the Kd in series [1] stood at 490 nM.
evasin EVA-P672 (natural protein) gave an IC50 of inhibition of CCL8-induced THP-1 cell migration in [2] of 2.6 nM. The IC50 with human CCL8-647 (human) and with human CCL2-647 (human) was 21 nM each time.

B1: C–C motif chemokine ligand 8 (CCL8), P80075 24-99 (ligand)
chain: T1 sequence (P80075 24-99)
Molecule B1 registered a stoichiometry N in series [3] of 2. Moreover, in the series with P672–CCL8 complex, the “% relative deuterium uptake (%D), CCL8 Arg18–Ser27” value is −6 to −18%.

The term Kd denotes the free concentration of one partner at which half of the binding sites on the other are occupied at equilibrium, for simple one-to-one binding. Low readings indicate a tighter complex, high ones a looser complex. As usually defined, the IC50 is the concentration that gives 50% inhibition. Broadly, the stoichiometry N is the number of molecules, sites or subunits per partner or assembly.
